# Measured values gathered from unrelated publications.
# Protocols differ between the studies behind these lines.
# Target: Serine/threonine-protein kinase PAK 3 (PAK3, Homo sapiens, UniProt O75914)
Compound,observed,technique,concentration,remaining binding [%]
C[C@H]1CCN(c2nccc(-c3cnn4ncccc34)n2)C1,binding,,1 µM,94
COc1ncc2cc3ccccc3nc2c1C#N,cell-free assay,competition with immobilised ligand,5 µM,100
CCS(=O)(=O)c1cc2cc(C[C@](O)(CC(C)(C)c3ccc(F)cc3C(N)=O)C(F)(F)F)[nH]c2cn1,cell-free assay,competition with immobilised ligand,1 µM,100
O=C(c1ccc(Nc2ncc(Cl)c(-c3cc4ccccc4s3)n2)cc1)N1CCC(N2CCCC2)CC1,binding,competition with immobilised ligand,1 µM,8.4
CSc1cccnc1N1CCN(Cc2nc3ccccc3[nH]2)CC1,cell-free assay,competition with immobilised ligand,1 µM,87
COc1cnc(Nc2cccc(S(N)(=O)=O)c2)nc1N1CCN(c2ccccc2)CC1,binding,competition with immobilised ligand,1 µM,100
O=C1NC(c2ccccn2)Sc2ccccc21 (stereo not drawn),cell-free assay,competition with immobilised ligand,1 µM,83
O=C(NCC1CCOCC1)c1n[nH]cc1NC(=O)c1c(F)cccc1F,binding,competition with immobilised ligand,1 µM,100
CN(CCCC(F)(F)F)c1nccc(-c2cnn3ncccc23)n1,binding,,1 µM,100
O=C(c1ccc(Nc2nccc(-c3cc4ccccc4s3)n2)cc1)N1CCC(N2CCCC2)CC1,binding,competition with immobilised ligand,1 µM,39
COc1ccc2c(c1)O[C@H](c1ccc(OC)c(OC)c1)C[C@@H]2NC(=O)C1(c2ccc3c(c2)OC(F)(F)O3)CC1,cell-free assay,competition with immobilised ligand,1 µM,100
F[C@@H]1CCN(c2nccc(-c3cnn4ncccc34)n2)C1,binding,,1 µM,100
Nc1ncc2c(n1)-c1c([nH]c3ccc(C#CC4CC4)cc13)CCCC2,binding,competition with immobilised ligand,1 µM,90
c1cnn2ncc(-c3ccnc(N4CCC45COC5)n3)c2c1,binding,,1 µM,88
CC(=O)Nc1c(C(C)=O)c(=O)n(C)c2nc(-c3ccc(Cl)cc3Cl)c(-c3ccc(Cl)cc3)cc12,cell-free assay,competition with immobilised ligand,1 µM,100
O=C(c1ccc(Nc2ncc(Cl)c(-c3ccc(Cl)s3)n2)cc1)N1CCC(N2CCCC2)CC1,binding,competition with immobilised ligand,1 µM,38
COc1cnc(Nc2cccc(S(N)(=O)=O)c2)nc1N1CCN(c2ccccc2)C(=O)C1,binding,competition with immobilised ligand,1 µM,75
CN(c1nccc(-c2cnn3ncccc23)n1)C1CC1,binding,,1 µM,100
CCN1CCN(Cc2ccc(C(=O)Nc3ccc(C)c(Oc4ccc5c(c4)CC(=O)N5)c3)cc2C(F)(F)F)CC1,binding,competition with immobilised ligand,1 µM,98
COc1ccnn2ncc(-c3ccnc(N(C)C)n3)c12,binding,,1 µM,100
CC(=O)c1c(NS(C)(=O)=O)c2cc(-c3ccc(Cl)cc3)c(-c3ccc(Cl)cc3Cl)nc2n(C)c1=O,cell-free assay,competition with immobilised ligand,1 µM,100
